{"data": "Assay results collected from several papers", "ABL1 phosphorylated": "Tyrosine-protein kinase ABL1, phosphorylated (ABL1, Homo sapiens, UniProt P00519)", "ABL1 F317I phosphorylated": "Tyrosine-protein kinase ABL1, phosphorylated (ABL1, Homo sapiens, UniProt P00519, F317I)", "ABL1 E255K phosphorylated": "Tyrosine-protein kinase ABL1, phosphorylated (ABL1, Homo sapiens, UniProt P00519, E255K)", "ABL1 H396P non-phosphorylated": "Tyrosine-protein kinase ABL1, non-phosphorylated (ABL1, Homo sapiens, UniProt P00519, H396P)", "ABL1 Q252H phosphorylated": "Tyrosine-protein kinase ABL1, phosphorylated (ABL1, Homo sapiens, UniProt P00519, Q252H)", "note": "Compare with care: the assays were run in different laboratories."}
{"Compound": "O=C(NCC1CCOCC1)c1n[nH]cc1NC(=O)c1c(F)cccc1F", "target": "ABL1 phosphorylated", "observed": "binding", "technique": "competition with immobilised ligand", "concentration": "1 µM", "remaining binding [%]": 85}
{"Compound": "COc1ncc2cc3ccccc3nc2c1C#N", "target": "Tyrosine-protein kinase ABL1, phosphorylated (ABL1, Homo sapiens, UniProt P00519, H396P)", "observed": "cell-free assay", "technique": "competition with immobilised ligand", "concentration": "5 µM", "remaining binding [%]": 97}
{"Compound": "CNC(=O)[C@@H]1CC[C@@H](n2c(-c3ccc4cnccc4c3)nc3ccc(C(=O)NCc4cccc(C(N)=O)c4)cc32)C1", "target": "ABL1 F317I phosphorylated", "observed": "binding", "technique": "competition with immobilised ligand", "concentration": "1 µM", "remaining binding [%]": 100}
{"Compound": "O=C(Nc1cccnn1)N1CC(C/C=C/c2cncc(Oc3ccc(C(F)(F)F)cn3)n2)C1", "target": "ABL1 phosphorylated", "observed": "cell-free assay", "technique": "competition with immobilised ligand", "concentration": "1 µM", "remaining binding [%]": 82}
{"Compound": "O=C(c1ccc(Nc2ncc(Cl)c(-c3ccc(Cl)s3)n2)cc1)N1CCC(N2CCCC2)CC1", "target": "Tyrosine-protein kinase ABL1, non-phosphorylated (ABL1, Homo sapiens, UniProt P00519, F317I)", "observed": "binding", "technique": "competition with immobilised ligand", "concentration": "1 µM", "remaining binding [%]": 97}
{"Compound": "Nc1ncc2c(n1)-c1c([nH]c3ccc(C#CC4CC4)cc13)CCCC2", "target": "ABL1 F317I phosphorylated", "observed": "binding", "technique": "competition with immobilised ligand", "concentration": "1 µM", "remaining binding [%]": 86}
{"Compound": "O=C(c1ccc(Nc2ncc(Cl)c(-c3cc4ccccc4s3)n2)cc1)N1CCC(N2CCCC2)CC1", "target": "Tyrosine-protein kinase ABL1, phosphorylated (ABL1, Homo sapiens, UniProt P00519, M351T)", "observed": "binding", "technique": "competition with immobilised ligand", "concentration": "1 µM", "remaining binding [%]": 12}
{"Compound": "O=C(O)[C@@H]1[C@@H](Cn2nnc3ccccc3c2=O)CC[C@H]1C(=O)c1ccc(OCCC2CCOCC2)cc1", "target": "ABL1 E255K phosphorylated", "observed": "binding", "technique": "competition with immobilised ligand", "concentration": "1 µM", "remaining binding [%]": 84}
{"Compound": "Cc1cnc(Nc2ccc(C(=O)N3CCC(N4CCCC4)CC3)cc2)nc1-c1cc2ccccc2s1", "target": "ABL1 H396P non-phosphorylated", "observed": "binding", "technique": "competition with immobilised ligand", "concentration": "1 µM", "remaining binding [%]": 0.1}
{"Compound": "COc1cnc(Nc2cccc(S(N)(=O)=O)c2)nc1N1CCN(c2ccccc2)C(=O)C1", "target": "ABL1 F317I phosphorylated", "observed": "binding", "technique": "competition with immobilised ligand", "concentration": "1 µM", "remaining binding [%]": 96}
{"Compound": "N[C@H]1CCN(c2nccc(-c3cnn4ncccc34)n2)C1", "target": "Tyrosine-protein kinase ABL1 (ABL1, Homo sapiens, UniProt P00519, F317L)", "observed": "binding", "concentration": "1 µM", "remaining binding [%]": 100}
{"Compound": "O=C(NCCCN1CCOCC1)c1ccc(Nc2nccc(-c3cc4ccccc4s3)n2)cc1", "target": "ABL1 Q252H phosphorylated", "observed": "binding", "technique": "competition with immobilised ligand", "concentration": "1 µM", "remaining binding [%]": 58}
{"Compound": "CC1=C(C#N)[C@@H](c2ccc3[nH]nc(C)c3c2)C(C#N)=C(c2ccc(Cl)cc2)N1", "target": "ABL1 Q252H phosphorylated", "observed": "cell-free assay", "technique": "competition with immobilised ligand", "concentration": "1 µM", "remaining binding [%]": 100}
{"Compound": "O=C(NCCCN1CCOCC1)c1ccc(Nc2ncc(Cl)c(-c3ccc(Cl)s3)n2)cc1", "target": "ABL1 phosphorylated", "observed": "binding", "technique": "competition with immobilised ligand", "concentration": "1 µM", "remaining binding [%]": 36}
{"Compound": "C[C@@H](c1ccc(-n2cnc3c(N)ncnc32)cc1)N1CCc2nn(C)c(Cc3ccccc3)c2C1=O", "target": "ABL1 H396P non-phosphorylated", "observed": "binding", "technique": "competition with immobilised ligand", "concentration": "0.1 µM", "remaining binding [%]": 13}
{"Compound": "CC(=O)N1CCC(c2ccc(C(=O)NC(=N)N)cc2C(F)(F)F)CC1", "target": "ABL1 F317I phosphorylated", "observed": "binding", "concentration": "1 µM", "remaining binding [%]": 96}
{"Compound": "C=CC(=O)N1CCC(C(=O)NCC(=O)N2CCN(c3nc(-c4cnc(N)nc4C(F)F)nc(N4CCOCC4)n3)CC2)CC1", "target": "Tyrosine-protein kinase ABL1, phosphorylated (ABL1, Homo sapiens, UniProt P00519, T315I)", "observed": "binding", "technique": "competition with immobilised ligand", "concentration": "1 µM", "remaining binding [%]": 82}
{"Compound": "Cc1nc(Cc2cccc(C(F)(F)F)c2)sc1-c1ccc(C(N)=O)nc1", "target": "ABL1 F317I phosphorylated", "observed": "binding", "concentration": "1 µM", "remaining binding [%]": 83}
{"Compound": "O=C(c1ccc(Nc2nccc(-c3cc4ccccc4s3)n2)cc1)N1CCC(N2CCCC2)CC1", "target": "Tyrosine-protein kinase ABL1, non-phosphorylated (ABL1, Homo sapiens, UniProt P00519, Q252H)", "observed": "binding", "technique": "competition with immobilised ligand", "concentration": "1 µM", "remaining binding [%]": 9.8}
{"Compound": "O=C(Nc1c[nH]nc1C(=O)NC1CCNCC1)c1cc(F)cc(F)c1", "target": "Tyrosine-protein kinase ABL1, phosphorylated (ABL1, Homo sapiens, UniProt P00519, Y253F)", "observed": "binding", "technique": "competition with immobilised ligand", "concentration": "1 µM", "remaining binding [%]": 100}
{"Compound": "CN([C@@H]1CCc2c(CC(=O)O)c3ccccc3n2C1)S(=O)(=O)c1ccc(F)cc1", "target": "ABL1 H396P non-phosphorylated", "observed": "cell-free assay", "technique": "competition with immobilised ligand", "concentration": "1 µM", "remaining binding [%]": 100}
{"Compound": "c1cncc(-c2cccc(Nc3nccc(NC4CCCCC4)n3)c2)c1", "target": "ABL1 E255K phosphorylated", "observed": "binding", "technique": "competition with immobilised ligand", "concentration": "10 µM", "remaining binding [%]": 14}
{"Compound": "Cc1cc(C)c(-n2ccn3nc(-c4cccnc4)cc23)cc1NC(=O)c1cc(C#N)cc(S(F)(F)(F)(F)F)c1", "target": "Tyrosine-protein kinase ABL1, phosphorylated (ABL1, Homo sapiens, UniProt P00519, F317L)", "observed": "cell-free assay", "technique": "competition with immobilised ligand", "concentration": "0.1 µM", "remaining binding [%]": 63.3}
{"Compound": "CN(CCCC(F)(F)F)c1nccc(-c2cnn3ncccc23)n1", "target": "Tyrosine-protein kinase ABL1 (ABL1, Homo sapiens, UniProt P00519, Q252H)", "observed": "binding", "concentration": "1 µM", "remaining binding [%]": 100}
{"Compound": "Cc1nccc(COC(=O)N2C[C@@H]3[C@@H](CNC(=O)c4ccc5[nH]nnc5c4)[C@@H]3C2)n1", "target": "ABL1 Q252H phosphorylated", "observed": "cell-free assay", "technique": "competition with immobilised ligand", "concentration": "1 µM", "remaining binding [%]": 93}
{"Compound": "CCN1CCN(Cc2ccc(C(=O)Nc3ccc(C)c(Oc4ccc5c(c4)CC(=O)N5)c3)cc2C(F)(F)F)CC1", "target": "ABL1 Q252H phosphorylated", "observed": "binding", "technique": "competition with immobilised ligand", "concentration": "1 µM", "remaining binding [%]": 49}
